# Results taken from ChEMBL document CHEMBL3286189, “Discovery and SAR studies of a novel class of cytotoxic 1,4-disubstituted piperidines via Ugi reaction” (Eur J Med Chem, 2014).
# What was measured:
# L1210 = assay: Cytostatic activity against mouse L1210 cells assessed as inhibition of cell proliferation after 48 hrs by coulter counting analysis; format: functional, cell-based; conditions: Mus musculus, L1210, 48 h
# Summary of the method: (§1)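 Anti-proliferative screen in murine leukemia L1210, human T-lymphocyte CEM and human cervix carcinoma HeLa cultures. The value reported is the IC50, the concentration that inhibits cell proliferation by 50%.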
# CCRF-CEM = assay: Cytostatic activity against human CEM cells assessed as inhibition of cell proliferation after 72 hrs by coulter counting analysis; format: functional, cell-based; conditions: Homo sapiens, CCRF-CEM, 72 h; summary of the method: as §1
# HeLa = assay: Cytostatic activity against human HeLa cells assessed as inhibition of cell proliferation after 72 hrs by coulter counting analysis; format: functional, cell-based; conditions: Homo sapiens, HeLa, 72 h; summary of the method: as §1
# CAKI-1 [1] = assay: Cytostatic activity against human Caki1 cells assessed as inhibition of cell proliferation after 96 hrs by coulter counting analysis; format: functional, cell-based; conditions: CAKI-1, 96 h
# Summary of the method: (§2)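 Anti-proliferative testing extended to human kidney Caki-1 and human liver Huh-7 tumour cells. The value reported is the IC50, the concentration that inhibits tumour cell growth by 50%.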
# Huh-7 = assay: Cytostatic activity against human HuH7 cells assessed as inhibition of cell proliferation after 96 hrs by coulter counting analysis; format: functional, cell-based; conditions: Huh-7, 96 h; summary of the method: as §2
# K562 = assay: Anticancer activity against human K562 cells; format: functional
# Summary of the method: (§3)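 Values come from the NCI 60-cell-line human tumour panel, run on a single analog. Cytostatic and cytotoxic responses were read for each cell line across graded molar concentrations of that compound.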
# RPMI-8226 = assay: Anticancer activity against human RPMI8226 cells; format: functional; summary of the method: as §3
# SR = assay: Anticancer activity against human SR cells; format: functional; summary of the method: as §3
# A549 = assay: Anticancer activity against human A549/ATCC cells; format: functional; summary of the method: as §3
# HOP-62 = assay: Anticancer activity against human HOP62 cells; format: functional; summary of the method: as §3
# [2] = Anticancer activity against human HOP92 cells; format: functional; summary of the method: as §3
# NCI-H23 = assay: Anticancer activity against human NCI-H23 cells; format: functional; summary of the method: as §3
# NCI-H460 = assay: Anticancer activity against human NCI-H460 cells; format: functional; summary of the method: as §3
# COLO 205 = assay: Anticancer activity against human COLO205 cells; format: functional; summary of the method: as §3
# HCT-116 = assay: Anticancer activity against human HCT116 cells; format: functional; summary of the method: as §3
# [3] = Anticancer activity against human SF295 cells; format: functional; summary of the method: as §3
# SNB-19 = assay: Anticancer activity against human SNB19 cells; format: functional; summary of the method: as §3
# SNB-75 = assay: Anticancer activity against human SNB75 cells; format: functional; summary of the method: as §3
# Malme-3M = assay: Anticancer activity against human MALME-3M cells; format: functional; summary of the method: as §3
# M14 = assay: Anticancer activity against human M14 cells; format: functional; summary of the method: as §3
# MDA-MB-435 = assay: Anticancer activity against human MDA-MB-435 cells; format: functional; summary of the method: as §3
# [4] = Anticancer activity against human UACC257 cells; format: functional
# Summary of the method: (§4)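 Assayed in the NCI Cancer-60 human tumour cell line panel, with activity read across several log-step concentrations.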
# [5] = Anticancer activity against human UACC62 cells; format: functional; summary of the method: as §4
# IGROV-1 = assay: Anticancer activity against human IGROV1 cells; format: functional; summary of the method: as §3
# [6] = Anticancer activity against human OVCAR3 cells; format: functional; summary of the method: as §3
# NCI/ADR-RES = assay: Anticancer activity against human NCI/ADR-RES cells; format: functional; summary of the method: as §3
# SK-OV-3 = assay: Anticancer activity against human SKOV3 cells; format: functional; summary of the method: as §3
# 786-0 = assay: Anticancer activity against human 786-0 cells; format: functional; summary of the method: as §3
# A498 = assay: Anticancer activity against human A498 cells; format: functional; summary of the method: as §3
# CAKI-1 [7] = assay: Anticancer activity against human Caki1 cells; format: functional
# [8] = Anticancer activity against human RXF393 cells; format: functional; summary of the method: as §3
# SN12C = assay: Anticancer activity against human SN12C cells; format: functional; summary of the method: as §3
# TK-10 = assay: Anticancer activity against human TK10 cells; format: functional; summary of the method: as §3
# [9] = Anticancer activity against human UO31 cells; format: functional; summary of the method: as §4
# PC-3 = assay: Anticancer activity against human PC3 cells; format: functional; summary of the method: as §3
# DU-145 = assay: Anticancer activity against human DU145 cells; format: functional; summary of the method: as §3
# MCF7 = assay: Anticancer activity against human MCF7 cells; format: functional; summary of the method: as §3
# MDA-MB-231 = assay: Anticancer activity against human MDA-MB-231/ATCC cells; format: functional; summary of the method: as §3
# [10] = Anticancer activity against human Hs 578T cells; format: functional; summary of the method: as §3
# MDA-MB-468 = assay: Anticancer activity against human MDA-MB-468 cells; format: functional; summary of the method: as §3
# [11] = read-out: pLC50 (the source's name) (converted)
structure (smiles),measurement,setting,value
CC(C)(C)OC(=O)N[C@@H](Cc1ccccc1)C(=O)N(Cc1ccccc1)C1(C(=O)NCc2ccccc2)CCN(Cc2ccccc2)CC1,IC50,L1210,3.5 µM
same,IC50,CCRF-CEM,4.4 µM
same,IC50,HeLa,4.2 µM
same,IC50,CAKI-1 [1],9.5 µM
same,IC50,Huh-7,6.4 µM
same,GI50,K562,3.39 µM
same,CC50,K562; [11],> 100 µM
same,TGI,K562; read-out: pTGI,> 100 µM
same,GI50,RPMI-8226,2.19 µM
same,CC50,RPMI-8226; [11],> 100 µM
same,TGI,RPMI-8226; read-out: pTGI (converted),6.92 µM
same,GI50,SR,2.34 µM
same,CC50,SR; [11],> 100 µM
same,TGI,SR; read-out: pTGI (converted),7.59 µM
same,GI50,A549,3.89 µM
same,CC50,A549; [11],> 100 µM
same,TGI,A549; read-out: pTGI,> 100 µM
same,GI50,HOP-62,3.89 µM
same,CC50,HOP-62; [11],> 100 µM
same,TGI,HOP-62; read-out: pTGI,> 100 µM
same,GI50,[2]; HOP-92,1.45 µM
same,CC50,"[2]; HOP-92, read-out: pLC50 (the source's name) (converted)",> 100 µM
same,TGI,"[2]; HOP-92, read-out: pTGI (converted)",5.37 µM
same,GI50,NCI-H23,5.62 µM
same,CC50,NCI-H23; [11],> 100 µM
same,TGI,NCI-H23; read-out: pTGI,> 100 µM
same,GI50,NCI-H460,3.02 µM
same,CC50,NCI-H460; [11],> 100 µM
same,TGI,NCI-H460; read-out: pTGI (converted),87.1 µM
same,GI50,COLO 205,1.66 µM
same,CC50,COLO 205; [11],6.61 µM
same,TGI,COLO 205; read-out: pTGI (converted),3.31 µM
same,GI50,HCT-116,2.4 µM
same,CC50,HCT-116; [11],> 100 µM
same,TGI,HCT-116; read-out: pTGI (converted),10 µM
same,GI50,[3]; SF-295,2.88 µM
same,CC50,"[3]; SF-295, read-out: pLC50 (the source's name) (converted)",> 100 µM
same,TGI,"[3]; SF-295, read-out: pTGI",> 100 µM
same,GI50,SNB-19,5.25 µM
same,CC50,SNB-19; [11],> 100 µM
same,TGI,SNB-19; read-out: pTGI,> 100 µM
same,GI50,SNB-75,2.95 µM
same,CC50,SNB-75; [11],> 100 µM
same,TGI,SNB-75; read-out: pTGI,> 100 µM
same,GI50,Malme-3M,3.02 µM
same,CC50,Malme-3M; [11],> 100 µM
same,TGI,Malme-3M; read-out: pTGI (converted),10 µM
same,GI50,M14,2.63 µM
same,CC50,M14; [11],> 100 µM
same,TGI,M14; read-out: pTGI (converted),44.7 µM
same,GI50,MDA-MB-435,3.02 µM
same,CC50,MDA-MB-435; [11],> 100 µM
same,TGI,MDA-MB-435; read-out: pTGI,> 100 µM
same,GI50,[4]; UACC-257,2.57 µM
same,CC50,"[4]; UACC-257, read-out: pLC50 (the source's name) (converted)",> 100 µM
same,TGI,"[4]; UACC-257, read-out: pTGI",> 100 µM
same,GI50,[5]; UACC-62,2.51 µM
same,CC50,"[5]; UACC-62, read-out: pLC50 (the source's name) (converted)",> 100 µM
same,TGI,"[5]; UACC-62, read-out: pTGI (converted)",7.94 µM
same,GI50,IGROV-1,5.75 µM
same,CC50,IGROV-1; [11],> 100 µM
same,TGI,IGROV-1; read-out: pTGI,> 100 µM
same,GI50,[6]; OVCAR-3,3.98 µM
same,CC50,"[6]; OVCAR-3, read-out: pLC50 (the source's name) (converted)",> 100 µM
same,TGI,"[6]; OVCAR-3, read-out: pTGI",> 100 µM
same,GI50,NCI/ADR-RES,2.88 µM
same,CC50,NCI/ADR-RES; [11],> 100 µM
same,TGI,NCI/ADR-RES; read-out: pTGI (converted),46.8 µM
same,GI50,SK-OV-3,3.02 µM
same,CC50,SK-OV-3; [11],> 100 µM
same,TGI,SK-OV-3; read-out: pTGI,> 100 µM
same,GI50,786-0,3.02 µM
same,CC50,786-0; [11],> 100 µM
same,TGI,786-0; read-out: pTGI,43.7 µM
same,GI50,A498,1.45 µM
same,CC50,A498; [11],> 100 µM
same,TGI,A498; read-out: pTGI (converted),6.31 µM
same,GI50,CAKI-1 [7],2.34 µM
same,CC50,CAKI-1 [7]; [11],> 100 µM
same,TGI,CAKI-1 [7]; read-out: pTGI,> 100 µM
same,GI50,[8]; RXF 393,3.09 µM
same,CC50,"[8]; RXF 393, read-out: pLC50 (the source's name) (converted)",> 100 µM
same,TGI,"[8]; RXF 393, read-out: pTGI",> 100 µM
same,GI50,SN12C,3.47 µM
same,CC50,SN12C; [11],> 100 µM
same,TGI,SN12C; read-out: pTGI,> 100 µM
same,GI50,TK-10,3.16 µM
same,CC50,TK-10; [11],> 100 µM
same,TGI,TK-10; read-out: pTGI (converted),70.8 µM
same,GI50,[9]; UO-31,2.14 µM
same,CC50,"[9]; UO-31, read-out: pLC50 (the source's name) (converted)",> 100 µM
same,TGI,"[9]; UO-31, read-out: pTGI",> 100 µM
same,GI50,PC-3,2.45 µM
same,CC50,PC-3; [11],> 100 µM
same,TGI,PC-3; read-out: pTGI,> 100 µM
same,GI50,DU-145,5.37 µM
same,CC50,DU-145; [11],> 100 µM
same,TGI,DU-145; read-out: pTGI,> 100 µM
same,GI50,MCF7,2.82 µM
same,CC50,MCF7; [11],> 100 µM
same,TGI,MCF7; read-out: pTGI (converted),19.1 µM
same,GI50,MDA-MB-231,3.02 µM
same,CC50,MDA-MB-231; [11],> 100 µM
same,TGI,MDA-MB-231; read-out: pTGI (converted),79.4 µM
same,GI50,[10],4.27 µM
same,CC50,[10]; [11],> 100 µM
same,TGI,[10]; read-out: pTGI,> 100 µM
same,GI50,MDA-MB-468,1.62 µM
same,CC50,MDA-MB-468; [11],> 100 µM
same,TGI,MDA-MB-468; read-out: pTGI (converted),5.89 µM
